Laboratory results as given in ChEMBL document CHEMBL1122517, “2-Phenylindoles. Relationship between structure, estrogen receptor affinity, and mammary tumor inhibiting activity in the rat” (1984).
Each block holds one compound with its values, some of them ahead of it.

Experiments:
[1] = target: Estrogen receptor (Bos taurus) (UniProt Q9XSB5+P49884); assay: Relative binding affinity for the calf uterine estrogen receptor measured as the ratio of molar concentration of 17-beta-estradiol (E2) and inhibitor required to decrease the amount of bound [3H]E2 by 50%; format: protein assay
Outline: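 Competitive binding in calf uterine cytosol with 5×10^-9 M [3H]estradiol, 18 h at 4 °C, Tris/EDTA buffer (0.01 M, pH 7.5). Unbound ligand was removed with dextran-coated charcoal (90 min, 4 °C) and supernatant radioactivity counted. Six competitor concentrations gave 10–90% bound. From semilog plots, RBA = ratio of molar concentrations of estradiol to compound giving 50% decrease in binding, ×100.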

Rattus norvegicus [2] = organism: Rattus norvegicus; assay: Change in DMBA-induced mammary carcinoma tumor area in rats at 2 mg dose; -100-231; format: functional
Outline: (§1)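 Female Sprague-Dawley rats got one 20 mg DMBA dose by gavage at 50 days old and were palpated twice weekly from day 30. Rats were randomized once tumor area exceeded 140 mm². Dose (per kg) was given sc in olive oil, once daily Monday to Thursday and doubled on Friday. Tumor area was taken from caliper measurements of two perpendicular axes, twice weekly. Change per animal is given as median % and range.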

Rattus norvegicus [3] = organism: Rattus norvegicus; assay: Change in body weight of DMBA-induced mammary carcinoma tumor bearing rats at 2 mg dose; format: functional
Outline: (§2)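 DMBA-induced tumor-bearing Sprague-Dawley rats (20 mg DMBA by gavage at 50 days old), randomized when tumor area exceeded 140 mm². Dose per kg was given sc in olive oil, single dose daily Monday to Thursday, double dose Friday. Body weight was measured twice weekly. Read-out was % change in body weight.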

Rattus norvegicus [4] = organism: Rattus norvegicus; assay: Change in DMBA-induced mammary carcinoma tumor area in rats at 2 mg dose; format: functional; outline: as §1
Rattus norvegicus [5] = organism: Rattus norvegicus; assay: Percent progressive DMBA-induced mammary carcinoma tumors in rats at 2 mg dose; format: functional
Outline: (§3)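 Female Sprague-Dawley rats, 50 days old, given a single 20 mg DMBA dose in 1 mL olive oil by gavage. Rats were palpated twice weekly from day 30, and those without tumors by day 70 were discarded. Rats were randomized once tumor area exceeded 140 mm². Drug dose was per kg in olive oil (1 mL/kg) sc, single dose Mon–Thu and double dose Fri. Tumor area (caliper, two perpendicular axes) and body weight were measured twice weekly.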

Rattus norvegicus [6] = organism: Rattus norvegicus; assay: Partial remission (%) of DMBA-induced mammary carcinoma tumors in rats; format: functional
Outline: (§4)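 DMBA-induced tumors in Sprague-Dawley rats, entered when tumor area exceeded 140 mm². Dose per kg was given sc in olive oil, daily Monday to Thursday with a double dose Friday. Tumors were measured by calipers twice weekly. Tumor number was counted at the start of the test. Complete remission meant the tumor was no longer palpable. Partial remission meant reduction to ≤50% of initial size. New tumor appearance was recorded.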

Rattus norvegicus [7] = organism: Rattus norvegicus; assay: Number of DMBA-induced mammary carcinoma tumors in rats at 2 mg dose; format: functional; outline: as §4
[8] = target: T1, Estrogen receptor (Mus musculus) (UniProt O08537+P19785); assay: Uterotrophic activity in mice as uterus dry weight (mg)/body weight (g) *100 at 0.2 ug dose; format: functional, tissue-based
T1 sequence (O08537 whole entry, looked up): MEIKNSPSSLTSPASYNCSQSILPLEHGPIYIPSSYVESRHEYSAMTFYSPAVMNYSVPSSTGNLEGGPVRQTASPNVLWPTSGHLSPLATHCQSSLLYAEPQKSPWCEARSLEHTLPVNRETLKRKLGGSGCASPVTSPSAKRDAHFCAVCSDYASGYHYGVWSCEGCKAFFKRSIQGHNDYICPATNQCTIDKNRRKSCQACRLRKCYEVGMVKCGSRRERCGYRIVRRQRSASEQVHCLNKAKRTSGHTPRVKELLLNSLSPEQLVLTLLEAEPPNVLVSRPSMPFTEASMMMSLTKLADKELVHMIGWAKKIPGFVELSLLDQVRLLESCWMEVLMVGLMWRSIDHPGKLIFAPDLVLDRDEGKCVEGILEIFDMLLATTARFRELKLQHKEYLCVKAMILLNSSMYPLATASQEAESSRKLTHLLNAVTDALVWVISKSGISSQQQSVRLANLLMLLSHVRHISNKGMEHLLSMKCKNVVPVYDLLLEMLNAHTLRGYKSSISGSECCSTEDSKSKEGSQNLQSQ
T1 sequence (P19785 whole entry, looked up): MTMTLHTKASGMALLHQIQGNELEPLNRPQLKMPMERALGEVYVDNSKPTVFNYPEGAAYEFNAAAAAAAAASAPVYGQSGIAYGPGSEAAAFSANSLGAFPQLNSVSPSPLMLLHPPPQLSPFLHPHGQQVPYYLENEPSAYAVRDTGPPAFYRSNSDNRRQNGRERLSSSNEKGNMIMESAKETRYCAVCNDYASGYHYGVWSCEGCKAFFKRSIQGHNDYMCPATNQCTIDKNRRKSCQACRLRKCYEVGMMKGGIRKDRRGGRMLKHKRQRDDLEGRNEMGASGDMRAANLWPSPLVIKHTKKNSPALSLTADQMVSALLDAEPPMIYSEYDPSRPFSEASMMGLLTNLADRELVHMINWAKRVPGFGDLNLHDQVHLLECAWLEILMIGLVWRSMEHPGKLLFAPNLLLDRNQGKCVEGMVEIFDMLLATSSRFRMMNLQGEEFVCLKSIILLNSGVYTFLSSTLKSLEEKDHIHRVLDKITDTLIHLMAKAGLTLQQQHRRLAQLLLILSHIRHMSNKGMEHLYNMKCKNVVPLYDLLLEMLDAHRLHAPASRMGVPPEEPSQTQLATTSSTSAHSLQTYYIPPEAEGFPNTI
Outline: (§5)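 Immature 19-day-old female NMRI mice, groups of 10. Compound dose per animal in olive oil (50 µL) sc on 3 consecutive days. Mice were killed 24 h after the last injection. Uteri were Bouin-fixed 20 h, cleaned, washed with alcoholic LiCl, and dried at 100 °C for 24 h. Effect = uterine dry weight (mg)/body weight (g) ×100; mean ± SD.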

Rattus norvegicus [9] = organism: Rattus norvegicus; assay: Complete remission (%) of DMBA-induced mammary carcinoma tumors in rats at 2 mg dose; format: functional; outline: as §4
[10] = target: T1, Estrogen receptor (Mus musculus); assay: Uterotrophic activity in mice as uterus dry weight (mg)/body weight (g) *100 at 125 ug dose; format: functional, tissue-based; outline: as §5
[11] = target: T1, Estrogen receptor (Mus musculus); assay: Uterotrophic activity in mice as uterus dry weight (mg)/body weight (g) *100 at 1 ug dose; format: functional, tissue-based; outline: as §5
[12] = target: T1, Estrogen receptor (Mus musculus); assay: Uterotrophic activity in mice as uterus dry weight (mg)/body weight (g) *100 at 25 ug dose; format: functional, tissue-based; outline: as §5
Rattus norvegicus [13] = organism: Rattus norvegicus; assay: Formation of new DMBA-induced mammary carcinoma tumors in rats at 2 mg dose; format: functional; outline: as §4
Rattus norvegicus [14] = organism: Rattus norvegicus; assay: Percent unchanged DMBA-induced mammary carcinoma tumors in rats at 2 mg dose; format: functional; outline: as §3
[15] = target: T1, Estrogen receptor (Mus musculus); assay: Uterotrophic activity in mice as uterus dry weight (mg)/body weight (g) *100 at 5 ug dose; format: functional, tissue-based; outline: as §5
Rattus norvegicus [16] = organism: Rattus norvegicus; assay: Partial remission (%) of DMBA-induced mammary carcinoma tumors in rats at 0.5 mg dose; format: functional; outline: as §4
Rattus norvegicus [17] = organism: Rattus norvegicus; assay: Formation of new DMBA-induced mammary carcinoma tumors in rats at 0.5 mg dose; format: functional; outline: as §4
Rattus norvegicus [18] = organism: Rattus norvegicus; assay: Percent unchanged DMBA-induced mammary carcinoma tumors in rats at 0.5 mg dose; format: functional; outline: as §3
Rattus norvegicus [19] = organism: Rattus norvegicus; assay: Change in DMBA-induced mammary carcinoma tumor area in rats at 2.0 mg dose; format: functional; outline: as §1
Rattus norvegicus [20] = organism: Rattus norvegicus; assay: Percent progressive DMBA-induced mammary carcinoma tumors in rats at 0.5 mg dose; format: functional; outline: as §3
Rattus norvegicus [21] = organism: Rattus norvegicus; assay: Number of DMBA-induced mammary carcinoma tumors in rats at 0.5 mg dose; format: functional; outline: as §4
Rattus norvegicus [22] = organism: Rattus norvegicus; assay: Partial remission (%) of DMBA-induced mammary carcinoma tumors in rats at 2 mg dose; format: functional; outline: as §3
Rattus norvegicus [23] = organism: Rattus norvegicus; assay: Change in DMBA-induced mammary carcinoma tumor area in rats at 0.5 mg dose; -100-346; format: functional; outline: as §1
Rattus norvegicus [24] = organism: Rattus norvegicus; assay: Change in DMBA-induced mammary carcinoma tumor area in rats at 0.5 mg dose; format: functional; outline: as §1
Rattus norvegicus [25] = organism: Rattus norvegicus; assay: Complete remission (%) of DMBA-induced mammary carcinoma tumors in rats at 0.5 mg dose; format: functional; outline: as §4
Rattus norvegicus [26] = organism: Rattus norvegicus; assay: Change in body weight of DMBA-induced mammary carcinoma tumor bearing rats at 0.5 mg dose; format: functional; outline: as §2

RBA [1]: 23
Structure (SMILES): CCc1c(-c2ccc(O)cc2)n(CC)c2ccc(O)cc12

RBA [1]: 10
Structure (SMILES): Cc1c(-c2ccc(O)cc2)n(C)c2cc(O)ccc12

RBA [1]: 3.5
Structure (SMILES): CCCn1c(-c2cccc(O)c2)c(C)c2ccc(O)cc21

RBA [1]: 0.02
Structure (SMILES): CCn1c(-c2ccc(O)cc2)c(C)c2cccc(O)c21

RBA [1]: 13
Structure (SMILES): Cc1c(-c2ccc(O)cc2)n(C(C)C)c2cc(O)ccc12

Structure (SMILES): CCc1c(-c2ccc(OC(C)=O)cc2)n(CC)c2cc(OC(C)=O)ccc12
Change of tumor area (Rattus norvegicus [2]): -100% | Change of body weight (Rattus norvegicus [3]): -13% | Change of tumor area (Rattus norvegicus [4]): -95% | Progressed tumors (Rattus norvegicus [5]): 8% | Partial remission (Rattus norvegicus [6]): 13% | No. of tumors (Rattus norvegicus [7]): 36 | Uterotrophic effect [8]: 25.5 | Complete remission (Rattus norvegicus [9]): 74% | Uterotrophic effect [10]: 44.7 | Uterotrophic effect [11]: 36.2 | Uterotrophic effect [12]: 46.4 | New tumors (Rattus norvegicus [13]): 3 | Static tumors (Rattus norvegicus [14]): 5% | Uterotrophic effect [15]: 45.6

RBA [1]: 5.9
Structure (SMILES): CCc1c(-c2ccc(O)cc2)n(C)c2cc(O)ccc12

RBA [1]: 1.7
Structure (SMILES): CCn1c(-c2cccc(O)c2)cc2ccc(O)cc21

RBA [1]: 16
Structure (SMILES): CCn1c(-c2ccc(O)cc2)cc2ccc(O)cc21

RBA [1]: 5.8
Structure (SMILES): CCn1c(-c2ccc(O)cc2)cc2cc(O)ccc21

RBA [1]: 16
Structure (SMILES): CCCn1c(-c2ccc(O)cc2)c(C)c2cc(O)ccc21

RBA [1]: 1.7
Structure (SMILES): CCCc1c(-c2ccc(O)cc2)n(CCC)c2ccc(O)cc12

RBA [1]: 0.6
Structure (SMILES): Cc1c(-c2cccc(O)c2)n(C)c2ccc(O)cc12

Structure (SMILES): CCc1c(-c2ccc(OC(C)=O)cc2)n(CC)c2ccc(OC(C)=O)cc12
Uterotrophic effect [10]: 40.2 | Uterotrophic effect [11]: 29.5 | Uterotrophic effect [12]: 42.4 | Uterotrophic effect [15]: 39.1

RBA [1]: 0.01
Structure (SMILES): Oc1ccc(-c2cc3cc(O)ccc3[nH]2)cc1

Structure (SMILES): CCn1c(-c2ccc(OC(C)=O)cc2)c(C)c2ccc(OC(C)=O)cc21
Partial remission (Rattus norvegicus [16]): 11% | New tumors (Rattus norvegicus [17]): 6 | Change of body weight (Rattus norvegicus [3]): -13% | Progressed tumors (Rattus norvegicus [5]): 5% | No. of tumors (Rattus norvegicus [7]): 34 | Uterotrophic effect [8]: 20.8 | Static tumors (Rattus norvegicus [18]): 15% | Change of tumor area (Rattus norvegicus [19]): -96% | Progressed tumors (Rattus norvegicus [20]): 9% | Complete remission (Rattus norvegicus [9]): 70% | No. of tumors (Rattus norvegicus [21]): 40 | Uterotrophic effect [10]: 42.4 | Partial remission (Rattus norvegicus [22]): 23% | Change of tumor area (Rattus norvegicus [23]): -100% | Change of tumor area (Rattus norvegicus [24]): -74% | Complete remission (Rattus norvegicus [25]): 65% | Uterotrophic effect [11]: 31.6 | Uterotrophic effect [12]: 44.8 | Change of body weight (Rattus norvegicus [26]): -15% | New tumors (Rattus norvegicus [13]): 6 | Static tumors (Rattus norvegicus [14]): 2% | Uterotrophic effect [15]: 41.5

RBA [1]: 1.7
Structure (SMILES): CCn1c(-c2cccc(O)c2)cc2cc(O)ccc21

RBA [1]: 33
Structure (SMILES): CCn1c(-c2ccc(O)cc2)c(C)c2ccc(O)cc21

RBA [1]: 3.8
Structure (SMILES): Cn1c(-c2ccc(O)cc2)cc2ccc(O)cc21

RBA [1]: 0.06
Structure (SMILES): Cc1c(-c2ccc(O)cc2)[nH]c2ccc(O)cc12

RBA [1]: 0.8
Structure (SMILES): Cn1c(-c2ccc(O)cc2)cc2cc(O)ccc21
